Measured values published in publication PMC4398657 (Bioorganic & medicinal chemistry, 2015).
Marks after values point to notes of the source that are not given here.

What was measured:
[1] = Murine liver microsome stability; format: in vitro ADME, mouse; details: % remaining after 60 min at 37 °C in the presence of NADPH; 25 µM compound
Outline: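 Pooled mouse liver microsomes (0.5 mg/mL final) with test compound at 25 µM final, in 100 mM potassium phosphate pH 7.4 and 3 mM MgCl₂, with or without 2 mM NADPH (no-NADPH as control); 1 h at 37 °C; stopped with an equal volume of acetonitrile with 0.1% TFA. Value is the compound peak-area ratio of +NADPH to no-NADPH.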

[2] = test system: AcrB (AcrAB-TolC in E. coli); assay: Cell-based assay of kinetic parameters; set-up: species or system Escherichia coli; details: manuscript in preparation
[3] = test system: outer membrane of E. coli strain deficient in AcrAB (HN1159); assay: Nitrocefin influx; format: cell-based, Escherichia coli
[4] = test system: transmembrane proton gradient, E. coli NCM3722; assay: LacY permease-dependent uptake and accumulation of [3H]-TMG; format: cell-based, Escherichia coli; details: concentrations up to 20 µM
Outline: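 Whole E. coli cells take up [methyl-³H] β-D-thiogalactopyranoside through the LacY permease, and accumulation depends on proton motive force. The tracer stock was 1 mCi/ml at a specific activity of 7 Ci/mmol. Accumulated radiolabel was measured in the presence of test compound to estimate disruption of the transmembrane proton gradient.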

[5] = test system: wild-type E. coli (AB1157); assay: Checkerboard assay: minimum potentiation concentration; format: cell-based, Escherichia coli; details: potentiation of LVX and PIP, antibiotic not separated
[6] = test system: wild-type E. coli (AB1157); details: antibacterial activity of the EPI alone; cited from earlier work

For CC(=O)Nc1ccc(CCSc2nc(N3CC(C)OC(C)C3)c3c(c2C#N)CC(C)(C)OC3)cc1 (stereo not drawn) [Compound 22f, 6-(4-acetamidophenethylthio)-5-cyano-3,3-dimethyl-8-(2,6-dimethyl-4-morpholino)-3,4-dihydro-1H-pyrano[3,4-c]pyridine], the MLMS [1] was 0 ^* % and the “potency against AcrB relative to MBX2319” value [2] was “at least 20 fold”.

With COc1cccc(CCSc2nc(N3CCOCC3)c3c(c2C#N)CC(C)(C)OC3)c1 [Compound 20f] the “rate of nitrocefin influx” value [3] was “none of the compounds increased the rate of nitrocefin influx” and the “inhibition of uptake and accumulation of 3H-TMG” value (“inhibition” for short) [4] was “none of the analogs significantly inhibited uptake and accumulation”.

For CC1CN(c2nc(SCCc3ccc(NC(=O)C(F)(F)F)cc3)c(C#N)c3c2COC(C)(C)C3)CC(C)O1 (stereo not drawn) [Compound 22g, 6-[4-(2,2,2-trifluoroacetamido)phenethylthio]-5-cyano-8-(2,6-dimethylmorpholino)-3,3-dimethyl-3,4-dihydro-1H-pyrano[3,4-c]pyridine], the MLMS [1] was 0 ^* %.

With CC1CN(c2nc(SCCc3ccc(NC(=N)N)cc3)c(C#N)c3c2COC(C)(C)C3)CC(C)O1 (stereo not drawn) [Compound 22k, 6-(4-guanidinophenethylthio)-5-cyano-3,3-dimethyl-8-(2,6-dimethyl-4-morpholino)-3,4-dihydro-1H-pyrano[3,4-c]pyridine] the “EPI potency / MPC4 in words” value [5] was “submicromolar” and the “inhibition” value [4] was “none of the analogs significantly inhibited uptake and accumulation”.

In the case of CC1(C)Cc2c(C#N)c(SCCc3ccccc3)nc(N3CCOCC3)c2CO1 [MBX2319, 3,3-dimethyl-5-cyano-8-morpholino-6-(phenethylthio)-3,4-dihydro-1H-pyrano[3,4-c]pyridine], the MIC [6] is listed as ≥ 100 µM.

With CC1(C)Cc2c(C#N)c(SCCC#N)nc(N3CCOCC3)c2CO1 [Compound 20a] the “EPI potency / MPC4 in words” value [5] was “inactive”.

For C=CC(=O)Nc1ccc(CCSc2nc(N3CC(C)OC(C)C3)c3c(c2C#N)CC(C)(C)OC3)cc1 (stereo not drawn) [Compound 22i, 6-(4-acrylamidophenethylthio)-5-cyano-3,3-dimethyl-8-(2,6-dimethyl-4-morpholino)-3,4-dihydro-1H-pyrano[3,4-c]pyridine], the “EPI potency / MPC4 in words” value [5] was “submicromolar” and the “inhibition” value [4] was “none of the analogs significantly inhibited uptake and accumulation”.

With CC1(C)Cc2c(C#N)c(SCC(=O)c3ccccc3)nc(N3CCOCC3)c2CO1 [Compound 12c] the “EPI potency / MPC4 in words” value [5] was “inactive”.

For CC1(C)Cc2c(C#N)c(SCC(O)c3ccccc3)nc(N3CCOCC3)c2CO1 (stereo not drawn) [Compound 12d, 6-(2-hydroxy-2-phenylethylthio)-5-cyano-3,3-dimethyl-8-morpholino-3,4-dihydro-1H-pyrano[3,4-c]pyridine], the “EPI potency / MPC4 in words” value [5] was “inactive”.

For COCCN1CCN(c2nc(SCCc3ccc(OC)cc3)c(C#N)c3c2COC(C)(C)C3)CC1 [Compound 21f], the “inhibition” value [4] was “none of the analogs significantly inhibited uptake and accumulation”.

For COCCN1CCN(c2nc(SCCc3ccc(OC)c(OC)c3)c(C#N)c3c2COC(C)(C)C3)CC1 [Compound 21g], the “inhibition” value [4] was “none of the analogs significantly inhibited uptake and accumulation”.
